Rows were chosen to be rich in hits. Some 2.1% of all compounds tested hit in one or more screens of this group.
Cneo AK release: Cryptococcus neoformans lysis via adenylate kinase release. 360,000 compounds, 0.2% hits. lysis activity, % at 15 µM. AID 651654. C. neoformans lysis, adenylate kinase release luminescence, 4 h; normalised: neutral wells 0, clomiphene wells 100;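 active = mean lysis activity across replicates of at least 80%, whatever share of replicates individually reach that level; inactive = mean lysis activity below 80%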
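Test system: log-phase Cryptococcus neoformans yeast cells; Quantity: yeast cell density of 5 × 10^6 cells/mL; Buffer or medium: YPD; Doses: single compound concentration per well; Timing: 4 h at 37 °C static, read 1 h later; Measured by: AK luminescence; Read-out basis: lysis from increased AK signal; Control set: Clomiphene as positive control.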
C2C12 statin: suppressors of simvastatin-induced myotoxicity in C2C12 myotubes. ATP luminescence, 48 h; scaled: DMSO 0, geranylgeraniol control 100. AID 602340. 330,000 compounds, 0.78% hits. rescue of ATP level, % at 7.49 µM;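 active = mean ATP rescue above about 67%, or every replicate alone reaching that limit, limit read from the data, passing the limit was not always enough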;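 also: myotubes were challenged with 10 µM simvastatin during compound exposure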
DENV2 CPE rescue: protects cells from dengue virus 2 cytopathic effect; CPE inhibition, % at 9.99 µM; DENV2-infected cells, cytopathic effect rescue, plate reader; 350,000 compounds, 1.7% hits; AID 651640; in the data active = CPE inhibition above about 20%, passing the limit was not always enough; tested in BHK-21 cells;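 also: 0% = median of neutral control wells and 100% = median of positive control wells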
Xi reactivation: X-chromosome reactivation activator; XiGFP mouse fibroblasts, % GFP-positive cells imaging, 3 d; cells co-treated with 5-aza-dC sensitizer; scaled so ellipticine positive control = 100%; activation, % at 7.58 µM; 360,000 compounds, 0.055% hits; AID 743238;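 active = mean normalized replicate activation at least 10% and every replicate at or above 10%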;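 also: 0% = median of on-plate neutral control wells and 100% = ellipticine 6 µM median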
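System: 68-5-11 XiGFP fibroblast line; Timing: 3 days compound exposure; Compound dosing: one concentration, pinned; Benchmarks: positive control ellipticine, 6 µM final; Buffer or medium: DMEM containing 5-aza-dC.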
Numbers without * were called inactive; ? = inconclusive; · = no result given.

SMILES | Cneo AK release | C2C12 statin | DENV2 CPE rescue | Xi reactivation
C[C@H]1CCCCO[C@@H](CN(C)Cc2ccc(C(F)(F)F)cc2)[C@@H](C)CN([C@@H](C)CO)C(=O)c2cc(N(C)C)ccc2O1 | 3.5 | · | -15.0 | -1.1
O=C(Nc1ccccc1F)N1C[C@H]2[C@@H](c3ccccc31)[C@@H](CO)N2C(=O)C1CCCC1 | 51.4 | 6.8 | -2.9 | 0.1
CCCCC[C@@H]1C=C(C(=O)O)[C@H](c2ccc3c(c2)OCO3)N1S(=O)(=O)c1ccc(C)cc1 | 0.4 | 6.2 | 30.6* | 0.2
O=C(Nc1ccccc1F)N1C[C@H]2[C@@H](c3ccccc31)[C@H](CO)N2C(=O)C1CCCC1 | -3.0 | 5.9 | -14.5 | 0.0
COc1ccc(OC)c(S(=O)(=O)NCc2cccnc2)c1 | 0.1 | 125.6* | · | ·
CC(=O)N1CCN(S(=O)(=O)c2cccc(C(=O)NCc3ccc(F)cc3)c2)CC1 | -0.1 | 77.4* | 0.6 | 0.1
C[C@H]1CCCCO[C@@H](CN(C)Cc2ccc(C(F)(F)F)cc2)[C@@H](C)CN([C@@H](C)CO)C(=O)c2cc(NC(=O)CCCN(C)C)ccc2O1 | 5.0 | · | -10.9 | -0.5
COC(=O)c1ccc2nc(-c3ccc(F)cc3)c(Cc3ccccc3OC)n2c1 | · | · | 49.6* | -0.1
COc1ccc(Cn2cc3c(-c4ccc(F)cc4)nnc-3c3cc(OC)c(OC)cc32)cc1 | -1.6 | -20.3 | -15.5 | 80.5*
CC(=O)N(C)C[C@@H]1Oc2ncc(-c3ccc(C)cc3)cc2C(=O)N([C@@H](C)CO)C[C@@H]1C | -0.6 | -1.9 | ? | -1.4
CO[C@H]1CN(C)C(=O)c2cc(NC(=O)c3cc(C)on3)ccc2OC[C@@H](C)N(C)C[C@@H]1C | -0.4 | -7.7 | -6.7 | 0.1
Cc1cccc(C)c1Nc1nnc(SCc2cc([N+](=O)[O-])cc3c2OCOC3)s1 | -1.3 | 243.7* | · | ·
CO[C@H]1CN(C)C(=O)c2cc(NC(=O)c3ccc4c(c3)OCO4)ccc2OC[C@H](C)N(CCC(F)(F)F)C[C@@H]1C | · | · | 22.6* | 0.6
C[C@H]1CN([C@@H](C)CO)S(=O)(=O)c2ccc(C#Cc3ccccn3)cc2O[C@H]1CN(C)Cc1ccccc1 | 0.5 | 49.7 | -10.8 | 0.0
COc1ccc(CCNC(=O)CSc2nc(-c3ccco3)cc(C(F)(F)F)n2)cc1OC | 0.3 | 13.4 | 5.7 | ·
O=C(NCC[C@@H]1CC[C@@H](NC(=O)c2ccc3c(c2)OCO3)[C@@H](CO)O1)Nc1cc(F)ccc1F | 4.5 | 14.9 | ? | -0.1
C[C@@H]1CN([C@@H](C)CO)C(=O)c2cc(NC(=O)C3CCCCC3)ccc2O[C@@H](C)CCCCO[C@@H]1CN(C)C(=O)NC1CCCCC1 | 96.9* | -47.8 | · | -0.6
C[C@H](O)C#Cc1cnc2c(c1)C(=O)N([C@H](C)CO)C[C@@H](C)[C@@H](CN(C)CC1CCOCC1)O2 | -4.1 | -6.4 | 9.7 | -0.6
CCCNC(=O)N1CC2(C1)CN(C(=O)CCC)[C@@H](CO)c1[nH]c3cc(OC)ccc3c12 | · | · | 21.6* | 0.1
CC(=O)N(C)c1ccc(NC(=O)Cc2cccc3ccccc23)cc1 | -1.7 | 122.6* | -1.9 | 0.0
c1ccc(C2=Nc3ccccc3OC2)cc1 | -0.2 | 88.7* | · | ·
CCN(C[C@H]1N[C@@](CC)(C(=O)OC)[C@H]2C(=O)N(Cc3ccccc3)C(=O)[C@@H]12)C(=O)COc1ccccc1 | 0.9 | 2.6 | 66.4* | 0.0
COc1cccc(OC)c1C(=O)N1CCN(Cc2c[nH]c3ccccc23)CC1 | 2.4 | 1.8 | 54.6* | 0.1
O=C(NC[C@H]1[C@H](c2ccccc2)[C@H](CO)N1C(=O)Cc1cccnc1)C1CCC1 | 81.1* | -10.6 | ? | 0.0
COCCNC(=O)C[C@@H]1CC[C@H]2[C@@H](COc3ccc(NC(=O)C4CCCC4)cc3C(=O)N2C)O1 | 1.2 | 12.6 | 15.9 | 0.1
SMILES | Cneo AK release | C2C12 statin | DENV2 CPE rescue | Xi reactivation
CC1CCN(c2ccc(NC(=O)c3ccc([N+](=O)[O-])o3)cc2)CC1 | 2.1 | 83.4* | -3.5 | -0.1
CCOC(=O)c1ccc(NC(=O)c2ccc(NC(=O)c3ccccc3)cc2)cc1 | 0.8 | 6.1 | · | ·
c1cncc(-c2nc(NCc3ccco3)c3ccccc3n2)c1 | 6.8 | 94.4* | · | ·
CC(=O)Nc1ccc(S(=O)(=O)N2CCC(NC(C)=O)(c3cccc(F)c3)CC2)cc1 | 1.4 | 1.2 | · | ·
O=C(Nc1nnc([C@@H]2C[C@H](O)[C@@H](CO)O2)s1)c1ccccc1Cl | 1.2 | 5.8 | 6.2 | 0.0
COc1ccc2c3c(n(C)c2c1)[C@H](CO)N(S(C)(=O)=O)CC31CCN(Cc2cccnc2)CC1 | · | · | -3.3 | 0.1
O=C(C[C@@H]1CC[C@H]2[C@@H](COC[C@H](O)CN2CCC(F)(F)F)O1)N1CCC(Cc2ccccc2)CC1 | -1.9 | 24.8 | 7.4 | 0.1
